Measured values as given in article PMC6620028 (Cancer cell, 2019).

Experiments:
AML and other cancers = settings: early phase clinical trials against AML and other cancers, ref Arrillaga-Romany et al., 2017, Kline et al., 2016, Stein et al.; cited from earlier work
[1] = test system: normal hematopoietic cells; experiment: Effect on normal hematopoietic cells; settings: 72 hr
[2] = test system: OCI-AML2, OCI-AML3, TEX, Z138, HCT-116, HeLa, OC316, SUM159 cells; experiment: Growth and viability of leukemia, lymphoma and solid tumor cell lines; format: cell-based, human; settings: 72 hr
[3] = molecular target: T1, human ClpP (recombinant WT) (Homo sapiens, UniProt Q16740); experiment: ClpP FITC-casein degradation, cell-free fluorescence assay; format: biochemical; settings: positive cooperativity
T1 sequence (Q16740 57-277): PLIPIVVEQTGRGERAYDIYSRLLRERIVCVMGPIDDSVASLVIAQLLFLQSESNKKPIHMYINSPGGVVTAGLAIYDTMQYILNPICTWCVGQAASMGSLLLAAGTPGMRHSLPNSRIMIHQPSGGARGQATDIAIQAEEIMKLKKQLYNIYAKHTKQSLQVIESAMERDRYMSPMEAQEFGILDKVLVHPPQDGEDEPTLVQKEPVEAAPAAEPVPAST

[4] = test system: Z138 cells with D190A ClpP overexpression; experiment: Z138 xenograft with D190A ClpP overexpression; format: in vivo, NSG mice; settings: ONC212 50 mg/kg every other day, oral gavage; D190A ClpP group
Procedure, shortened: (§1)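 Female NSG mice (n = 7 per group) received two million luciferase-labelled Z138 cells transfected with a WT or D190A mutant CLPP-overexpressing vector. Engraftment was confirmed by bioluminescence imaging on day 9 post-transplantation. Test compound (50 mg/kg) or water vehicle was then given by oral gavage every other day until moribund. Tumour burden was followed weekly by IVIS luminescence until day 31, and survival was recorded.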

[5] = molecular target: T1, human ClpP (recombinant WT); experiment: ClpP Clptide fluorogenic peptide cleavage assay; format: biochemical; settings: read-out: EC50, ClpP cleavage of FAPHMALVPC (Clptide); without ClpX
ClpP = ClpP (Homo sapiens, UniProt Q16740); experiment: Gel-based α-casein degradation assay; format: biochemical; settings: 3 hr, without ClpX
Chain of ClpP (Q16740 57-277): as above

[6] = test system: Z138 cells with WT ClpP overexpression; experiment: Z138 xenograft with WT ClpP overexpression; format: in vivo, NSG mice; settings: ONC212 50 mg/kg every other day, oral gavage, WT ClpP group
Procedure, shortened: as §1

[7] = test system: ONC201-resistant Z138 cells (ONC-R Z138); experiment: Growth and viability, ONC201-resistant Z138; format: cell-based, human; settings: ONC-R Z138 compared with parental Z138
[8] = molecular target: T1, human ClpP (recombinant WT); experiment: ClpP Ac-Phe-hArg-Leu-ACC fluorogenic peptide cleavage assay; format: biochemical; settings: read-out: EC50, ClpP cleavage of Ac-Phe-hArg-Leu-ACC; without ClpX
[9] = molecular target: endogenous ClpP in OCI-AML2 (Homo sapiens, UniProt Q16740); experiment: Cellular thermal shift assay; format: cell-based; settings: at concentrations associated with activation in the enzymatic assays
Chain of endogenous ClpP in OCI-AML2 (Q16740 57-277): as above

[10] = test system: CLPP+/+ T-REx HEK293 cells; experiment: Alamar blue viability, CLPP+/+ T-REx HEK293; format: cell-based, human; settings: T-REx HEK293, 72 hr
recombinant D190A ClpP = recombinant D190A ClpP (Homo sapiens, UniProt Q16740, D190A); experiment: D190A ClpP enzymatic assays; format: biochemical; settings: peptide or protein substrates
Chain of recombinant D190A ClpP (Q16740 57-277 D190A): as the sequence (Q16740 57-277) above, with D134A counted along it

[11] = molecular target: T1, human ClpP (recombinant WT); experiment: ClpP AC-WLA-AMC fluorogenic peptide cleavage assay; format: biochemical; settings: read-out: EC50, ClpP cleavage of AC-WLA-AMC; without ClpX
[12] = test system: CLPP-/- T-REx HEK293 cells; experiment: Alamar blue viability, CLPP-/- T-REx HEK293; format: cell-based, human; settings: T-REx HEK293, 72 hr
[13] = test system: primary AML patient samples; experiment: Apoptosis in primary AML patient samples; format: cell-based, human; settings: 72 hr; including high risk cytogenetics and molecular mutations
OCI-AML2 cells = experiment: Alamar blue viability assay, OCI-AML2; format: cell-based, human; settings: read-out: IC50, growth and viability, OCI-AML2, 72-hr exposure

Compound: Cc1ccccc1CN1C(=O)C2=C(CCN(Cc3ccccc3)C2)N2CCN=C12 [ONC201]
- Serious adverse events in clinical trials (AML and other cancers): without serious adverse events reported yet
- Effect on normal hematopoietic cells [1]: had little effect
- IC50 values, growth and viability [2]: low micromolar

Compound: O=C1C2=C(CCN(Cc3ccccc3)C2)N2CCN=C2N1Cc1ccc(C(F)(F)F)cc1 [ONC212]
- Hill coefficient (FITC-casein data) [3]: 4.98 ± 0.47
- Tumor burden / anti-tumor activity (luciferase, IVIS imaging) [4]: no discernable anti-tumor activity
- EC50 [5]: 3.37 µM
- Degradation of α-casein by ClpP (SDS-PAGE) (ClpP): induced cleavage of α-casein without the need for ClpX
- Effect on normal hematopoietic cells [1]: had little effect
- Tumor burden (luciferase, IVIS imaging) [6]: significantly reduced
- Median survival ([6]; vehicle 49 days): 55 days
- Growth and viability / sensitivity of ONC201-resistant Z138 cells [7]: cross-resistant
- EC50 [8]: 370 nM
- Binding of endogenous ClpP in cells (CETSA) [9]: bound endogenous ClpP
- IC50 values, growth and viability [2]: nanomolar range
- Growth and viability of CLPP+/+ cells [10]: reduced the growth and viability
- Activation of proteolytic activity of D190A ClpP (recombinant D190A ClpP): could not activate proteolytic activity
- EC50 [11]: 180 nM
- Growth and viability of CLPP-/- cells [12]: but not CLPP^−/− cells
- Apoptosis in primary AML patient samples [13]: induced apoptosis

Compound: Acyldepsipeptide 1 [ADEP1]
- IC50 (OCI-AML2 cells): 50 µM

Compound: CC[C@]1(O)C[C@H]2CN(CCc3c([nH]c4ccccc34)[C@@](C(=O)OC)(c3cc4c(cc3OC)N(C=O)[C@H]3[C@@](O)(C(=O)OC)[C@H](OC(C)=O)[C@]5(CC)C=CCN6CC[C@]43[C@@H]65)C2)C1 [vincristine]
- Growth and viability / sensitivity of ONC201-resistant Z138 cells [7]: retained similar sensitivity

Compound: COc1cccc2c1C(=O)c1c(O)c3c(c(O)c1C2=O)C[C@@](O)(C(=O)CO)C[C@@H]3O[C@H]1C[C@H](N)[C@H](O)[C@H](C)O1 [adriamycin]
- Growth and viability / sensitivity of ONC201-resistant Z138 cells [7]: retained similar sensitivity
